Reference: ChEMBL document CHEMBL4376859, “Prodrugs for nitroreductase-based cancer therapy-3: Antitumor activity of the novel dinitroaniline prodrugs/Ssap-NtrB enzyme suicide gene system: Synthesis, in vitro and in silico evaluation in prostate cancer” (Eur J Med Chem, 2020)
Active and inactive are the calls of the source. No cut-off for these calls is given here.

Legend:
[1] = Cytotoxicity against human HUVEC cells assessed as cell viability at 9 to 150 uM after 24 hrs by MTT assay relative to control; format: cell-based; settings: read-out: Activity
Method in brief: (§1)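 Hep3B hepatoma, PC-3 prostate cancer and HUVEC (healthy control) cells were exposed to nitro compounds at 150, 75, 38, 19 and 9 µM for 24 h and 48 h. Viability was read by MTT assay, and IC50 values were derived from the growth inhibition curves.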

[2] = tested on: Hep 3B2; assay: Cytotoxicity against human Hep3B cells assessed as cell viability at 9 to 150 uM after 24 hrs by MTT assay relative to control; format: functional; method in brief: as §1
[3] = Cytotoxicity against human HUVEC cells assessed as cell viability at 9 to 150 uM after 48 hrs by MTT assay relative to control; format: cell-based; settings: read-out: Activity; method in brief: as §1
[4] = tested on: Hep 3B2; assay: Cytotoxicity against human Hep3B cells assessed as cell viability at 9 to 150 uM after 48 hrs by MTT assay relative to control; format: functional; method in brief: as §1
[5] = tested on: PC-3; assay: Cytotoxicity against human PC3 cells […] Staphylococcus saprophyticus nitroreductase NtrB assessed as cell viability at 150 uM in presence of NADH as cofactor after 48 hrs by SRB assay relative to control; format: functional; settings: PC-3, 48 h, read-out: Activity
Method in brief: (§2)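 Compounds were reduced outside the cells by purified His-tag (Ni column) Ssap-NtrB. The reaction mix held 600 µM NADH and compound (150, 39, 9 µM, or 180, 18, 1.8 nM) and was applied to PC-3 cells. Controls were compound alone in 25 mM Tris/HCl pH 7.5, and enzyme alone at 31 µg/mL. After 48 h, SRB absorbance was read at 492 nm and converted to % viability.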

[6] = tested on: PC-3; assay: Cytotoxicity against human PC3 cells […] Staphylococcus saprophyticus nitroreductase NtrB assessed as reduction in cell viability in presence of NADH as cofactor after 48 hrs by SRB assay; format: functional, cell-based; settings: PC-3, 48 h; method in brief: as §2
[7] = tested on: PC-3; assay: Cytotoxicity against human PC3 cells assessed as reduction in cell viability after 48 hrs by SRB assay; format: functional, cell-based; method in brief: as §2
[8] = molecular target: T1, Putative nitroreductase (Staphylococcus saprophyticus subsp. saprophyticus (strain ATCC 15305 / DSM20229 / NCIMB 8711 / NCTC 7292 / S-41), UniProt Q4A0P1); assay: Substrate activity at Staphylococcus saprophyticus nitroreductase expressed in Escherichia coli BL21 (DE3) assessed as retention time by HPLC analysis; format: ADME
T1 sequence (Q4A0P1 whole entry): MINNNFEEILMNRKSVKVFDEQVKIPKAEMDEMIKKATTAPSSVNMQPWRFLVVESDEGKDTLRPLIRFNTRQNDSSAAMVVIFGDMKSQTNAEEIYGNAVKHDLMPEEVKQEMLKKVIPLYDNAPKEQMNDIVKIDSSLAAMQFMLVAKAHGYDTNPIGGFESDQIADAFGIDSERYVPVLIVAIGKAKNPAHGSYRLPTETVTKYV

[9] = tested on: PC-3; assay: Cytotoxicity against human PC3 cells assessed as cell viability at 9 to 150 uM after 24 hrs by MTT assay relative to control; format: functional; method in brief: as §1
[10] = tested on: Hep 3B2; assay: Cytotoxicity against human Hep3B cells assessed as cell viability after 48 hrs by MTT assay; format: functional, cell-based; method in brief: as §1
[11] = molecular target: T1, Putative nitroreductase; assay: Substrate activity at Staphylococcus saprophyticus nitroreductase NtrB assessed as Kcat/Km using NADH as cofactor in Tris-Cl buffer at pH 7.5 by HPLC analysis relative to CB1954/NfsB; format: ADME
[12] = molecular target: T1, Putative nitroreductase; assay: Substrate activity at Staphylococcus saprophyticus nitroreductase NtrB assessed as enzyme specific activity using NADH as cofactor in Tris-Cl buffer at pH 7.5 by HPLC analysis; format: ADME
[13] = tested on: PC-3; assay: Cytotoxicity against human PC3 cells assessed as cell viability at 9 to 150 uM after 48 hrs by MTT assay relative to control; format: functional; method in brief: as §1
[14] = substrate: NC(=O)c1cc(N2CC2)c([N+](=O)[O-])cc1[N+](=O)[O-]; assay: Substrate activity at Bacillus amyloliquefaciens nitroreductase ywrO assessed as Km using NADPH as cofactor in sodium phosphate buffer at pH 7.5 by HPLC analysis; format: ADME

| Molecule | viability at 24 h, up to 150 µM [1] [%] | Activity [2] | viability at 48 h, up to 150 µM [3] [%] | Activity [4] | viability at 150 µM [5] [%] | IC50 [6] [µM] | Activity [7] | Retention_time [8] [min] | Activity [9] [%] | IC50 [10] [µM] | fold change (FC) [11] | Activity [12] [U/mg] | Activity [13] [%] | Km [14] [µM] | kcat [14] [s⁻¹] | kcat/Km [14] [M⁻¹ s⁻¹] |
| --- | --- | --- | --- | --- | --- | --- | --- | --- | --- | --- | --- | --- | --- | --- | --- | --- |
| COCCC(=O)Oc1cc(N2CCOCC2)c([N+](=O)[O-])cc1[N+](=O)[O-] | 51 to 80 | >80% | 51 to 80 | >80% | – | – | – | – | – | – | – | – | – | – | – | – |
| O=[N+]([O-])c1ccc(N2CCCC(O)C2)c([N+](=O)[O-])c1 (stereo not given) | > 80 | >80% | > 80 | >80% | 50 | 150 | inactive | 14.9 | – | – | – | – | – | – | – | – |
| CC(C)CC(=O)Oc1cc(N2CCOCC2)c([N+](=O)[O-])cc1[N+](=O)[O-] | 51 to 80 | >80% | 51 to 80 | >80% | – | – | – | 24.6 | – | – | – | – | – | – | – | – |
| CCC(=O)Oc1cc(N2CCOCC2)c([N+](=O)[O-])cc1[N+](=O)[O-] | 51 to 80 | >80% | 51 to 80 | >80% | – | – | – | – | – | – | – | – | – | – | – | – |
| O=[N+]([O-])c1cc([N+](=O)[O-])c(Nc2ccc(S(=O)(=O)O)cc2)cc1Nc1ccc(S(=O)(=O)O)cc1 | > 80 | 51 - 80% | > 80 | – | – | – | – | 4.4 | >80 | 71.9 | 2.37 | 2.12 | >80 | – | – | – |
| CCNc1ccc([N+](=O)[O-])cc1[N+](=O)[O-] | > 80 | 51 - 80% | > 80 | 51 - 80% | – | 6.43 | inactive | 16.92 | >80 | – | – | – | >80 | – | – | – |
| Nc1ccccc1Nc1ccc([N+](=O)[O-])cc1[N+](=O)[O-] | > 80 | >80% | > 80 | >80% | – | 15 | inactive | 16.85 | >80 | – | 0.41 | – | >80 | – | – | – |
| O=C(CC(F)(F)F)Nc1cc(N2CCOCC2)c([N+](=O)[O-])cc1[N+](=O)[O-] | > 80 | 51 - 80% | 51 to 80 | 51 - 80% | – | – | – | 21.8 | – | – | 4.73 | 0.99 | – | – | – | – |
| O=[N+]([O-])c1ccc(N2CCC[C@H]2CO)c([N+](=O)[O-])c1 | > 80 | >80% | > 80 | >80% | 50 | > 150 | inactive | 15.1 | – | – | – | – | – | – | – | – |
| O=[N+]([O-])c1ccc(Nc2cc(F)cc(F)c2)c([N+](=O)[O-])c1 | 51 to 80 | >80% | 51 to 80 | – | – | – | inactive | 17.74 | >80 | 89.4 | – | – | >80 | – | – | – |
| O=[N+]([O-])c1ccc(N2CCCCC2)c([N+](=O)[O-])c1 | > 80 | 51 - 80% | 51 to 80 | – | – | – | inactive | 24.21 | >80 | 50.3 | – | 0.49 | >80 | – | – | – |
| COc1cccc(Nc2ccc([N+](=O)[O-])cc2[N+](=O)[O-])c1 | > 80 | >80% | > 80 | >80% | 50 | > 150 | inactive | 18.56 | >80 | – | – | – | >80 | – | – | – |
| O=[N+]([O-])c1ccc(N2CCOCC2)c([N+](=O)[O-])c1 | > 80 | >80% | > 80 | 51 - 80% | 50 | > 150 | inactive | 19.38 | >80 | – | 1.25 | – | >80 | – | – | – |
| O=[N+]([O-])c1ccc(NC2CCCCC2)c([N+](=O)[O-])c1 | > 80 | >80% | > 80 | >80% | 50 | > 150 | inactive | 20.58 | >80 | – | – | – | >80 | – | – | – |
| CN(C)C(=O)Oc1cc(N2CCOCC2)c([N+](=O)[O-])cc1[N+](=O)[O-] | 51 to 80 | >80% | 51 to 80 | >80% | – | – | – | 19.28 | – | – | – | – | – | – | – | – |
| Nitroreductase (Bacillus amyloliquefaciens) (protein) MKVLVLAVHPDMENSAVNKAWAEELKKHDELTVRELYKEYPDGQIDAEKERQLCEQYDRIVFQFPLYWYSAPPLLKTWMDHVLSYGWAYGSKGKALHGKELMLAVSVGAGEDAYQAGGSNHFTLSELLRPFQAMANFTGMTYLPAFALYGVNGADATDIHDNAKRLAAYIKKSF | – | – | – | – | – | – | – | – | – | – | – | – | – | 618 | 8.2 | 13300 |
